Source: PubChem BioAssay
rRNA inh HTS – inhibitors of bacterial rRNA selective over humanized ribosomes | E. coli WT GFP vs humanized-ribosome RFP mutants, fluorescence, 24 h; stronger effect = lower value; DMSO median 0, no signal -100 | GFP signal change (wild-type ribosome), % (no concentration beside the values) | hit rate 1.6% among 350,000;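 active means significant combined selectivity score with lowered wild-type GFP, culture density cut under 30%, mutant RFP and density less affected; inactive means any of these conditions unmet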
SIRT5 inh – blocks human SIRT5 desuccinylation of peptide; inhibition, % at 15 µM; Purified SirT5, succinyl-peptide AMC, trypsin-coupled fluorescence; hit rate 1.1% among 330,000; Q9NXA8; in the data active means inhibition above about 15%
Target sequence (Q9NXA8 whole entry, looked up): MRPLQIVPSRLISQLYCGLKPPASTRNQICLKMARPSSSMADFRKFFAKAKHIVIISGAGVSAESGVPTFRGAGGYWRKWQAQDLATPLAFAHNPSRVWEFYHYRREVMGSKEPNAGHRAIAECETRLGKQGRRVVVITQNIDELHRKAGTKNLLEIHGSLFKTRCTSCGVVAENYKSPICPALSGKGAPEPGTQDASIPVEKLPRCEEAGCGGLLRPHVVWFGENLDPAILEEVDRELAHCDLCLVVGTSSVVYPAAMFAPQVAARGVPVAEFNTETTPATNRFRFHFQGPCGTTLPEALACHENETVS
FN deposition inh – fibronectin deposition inhibition | hit rate 0.086% among 350,000 | inhibition, % at 12.6 µM | AH1F fibroblasts, Alexa488-fibronectin deposition fluorescence, overnight;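 active means mean inhibition across replicates of 30% or more, regardless of how many single replicates reach that level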;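 further: positive control wells lacked labelled fibronectin entirely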
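Measured by – fluorescence 485/525 nm · System – AH1F fibroblast monolayer, labelled fibronectin deposition · Amount – 10000 cells per well · Buffer or medium – serum-reduced DMEM (2% serum) · Doses – single dose, pinned · Also added – fluorescent fibronectin at 24 nM final · Schedule – 1 h cell attachment, overnight exposure to compound and label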
FGF22 binding – shifts melting point of recombinant human FGF22; hit rate 1.5% among 340,000; Q9HCT0; recombinant FGF22 thermal shift, SYPRO orange fluorescence; percent of sucrose octasulfate shift, DMSO zero; activity (Tm shift, normalised), % at 9.99 µM;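 active means mean Tm shift, scaled 0 neutral to 100 positive control, at about 1.3% or above, every replicate too, limit read from the data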
Target sequence (Q9HCT0 whole entry, looked up): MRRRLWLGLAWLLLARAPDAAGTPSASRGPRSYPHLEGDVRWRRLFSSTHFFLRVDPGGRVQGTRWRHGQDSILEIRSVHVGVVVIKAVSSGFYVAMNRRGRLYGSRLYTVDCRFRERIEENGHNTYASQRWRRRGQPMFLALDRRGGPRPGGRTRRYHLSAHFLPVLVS
C2C12 statin – suppression of simvastatin myotoxicity; C2C12 myotubes + simvastatin, ATP luminescence, 48 h; scaled: DMSO 0, geranylgeraniol control 100; rescue of ATP level, % at 7.49 µM; hit rate 0.78% among 330,000; AID 602340;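 active means mean ATP rescue above about 67%, or every replicate alone reaching that limit, limit read from the data, passing the limit was not always enough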;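 further: myotubes were challenged with 10 µM simvastatin during compound exposure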
E-selectin induc – induces E-selectin expression in human endothelial cells | HUVEC E-selectin immunofluorescence imaging; normalized: neutral wells 0, TNF-alpha wells 100 | AID 686992 | hit rate 0.37% among 260,000 | activation, % at 7.58 µM | P16581;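 active means mean E-selectin-positive cell signal at least 10% of the positive control, reached in at least 60% of replicates, without over 20% cell loss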
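Test system – human umbilical vein endothelial cells (HUVEC), E-selectin induction · Input – 3,000 HUVEC seeded per well · Buffer or medium – EGM-2, gelatin · Compound dosing – single-point compound dose · Detection – immunofluorescence imaging · Measure – percent E-selectin-positive cells · Controls – TNF-alpha high, DMSO low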
Active calls of the source: *; . = no result given; ! = not active in a repeat. Rows were chosen to be rich in hits. Some 4% of all compounds tested hit in one or more screens of this group.

SMILES | rRNA inh HTS | SIRT5 inh | FN deposition inh | FGF22 binding | C2C12 statin | E-selectin induc
CN1C(=O)c2cc(NS(=O)(=O)c3ccc(Cl)cc3)ccc2OC[C@H]2O[C@H](CC(=O)N3CCc4ccccc4C3)CC[C@H]21 | -8 | 3 | 2 | 0 | -4 | 0
c1cncc(-c2ccnc3ncnn23)c1 | . | -4 | 0 | 43* | . | .
O=C(COc1cccc2c1CCN(Cc1ccccc1)C2=O)N1CCCCC1 | -21 | 1 | . | 43* | . | .
COc1ccc(C=NCCCN2CCOCC2)cc1 | . | . | . | . | 88* | .
O=C(/C=C/c1ccc(O)cc1)c1ccccc1 | 3 | 2 | -5 | 1.3* | 10 | .
CCOC(=O)Cc1nn(Cc2ccccc2)c(=O)c2ccccc12 | -26* | -9 | -6 | 0 | . | 0
Cc1ccccc1S(=O)(=O)Nc1cccnc1 | . | . | . | . | 0 | .
CCS(=O)(=O)Nc1ccc2c(c1)C(=O)N(C)[C@@H]1CC[C@H](CC(=O)N3CCOCC3)O[C@@H]1CO2 | 0 | 2 | -1 | 0 | -13 | 0
N#C/C(=C1/CCCCCN1)c1nc2ccccc2[nH]1 | . | . | . | . | 24 | .
O=C(C[C@H]1CC[C@H]2[C@@H](COC[C@@H](O)CN2S(=O)(=O)c2ccccc2F)O1)N1CCC(Cc2ccccc2)CC1 | -14 | 6 | -17 | 0 | 8 | 0
C[C@H](CO)N1C[C@H](C)[C@H](CN(C)Cc2cccc(C(F)(F)F)c2)Oc2ncccc2C1=O | 5 | . | -6 | . | -3 | 0
CC(=O)Nc1ccc2nc(NC(=O)C(Cl)(Cl)Cl)sc2c1 | -37* | -4 | -2 | . | . | .
CCCC(O)C#Cc1cnc2c(c1)C(=O)N([C@H](C)CO)C[C@H](C)[C@H](CN(C)C(=O)Nc1ccc3c(c1)OCO3)O2 (some centres undefined) | -2 | 2 | -24 | 0 | -10 | 0
CO[C@@H](CN(C)Cc1cc(F)ccc1F)[C@@H](C)CN(C(=O)Nc1ccc(F)cc1)[C@H](C)CO | -4 | -1 | -11 | 0 | -1 | 0
CC(=O)N1CCN(C(=O)c2ccc(Oc3ccccc3)cc2)CC1 | 13 | 0 | -3 | 0 | 4 | 0
COc1ccc(C#Cc2ccc3c(c2)O[C@H](CN(C)C(=O)CN2CCOCC2)[C@H](C)CN([C@@H](C)CO)S3(=O)=O)cc1 | -4 | -7 | . | 0 | 15 | 0
COc1ccc(CNC(=S)Nc2ccc(F)c(Cl)c2)cc1OC | -27* | -1 | 7 | 0 | . | 0
N#C[C@H]1[C@H](c2ccccc2-c2ccccc2F)[C@@H](CO)N1C(=O)Cc1ccccc1 | -8 | 18* | 5 | 0 | . | 0
C[C@H](CO)N1C[C@H](C)[C@H](CN(C)C(=O)Nc2ccccc2)OCc2cn(nn2)CCCC1=O | -1 | -2 | 0 | 0 | 4 | 0
C[C@@H]1CN([C@@H](C)CO)C(=O)Cc2cc(NS(=O)(=O)c3cccs3)ccc2O[C@@H]1CN(C)C(=O)Nc1ccc(F)cc1 | 3 | 0 | . | 0 | 19 | 0
O=C(CSCc1ccccc1)Nc1ccc2c(c1)OCO2 | . | . | . | . | 24 | .
Cc1cc(Cl)ccc1OC(C)C(=O)Nc1ccc(C(=O)Nc2ccccc2C(=O)O)cc1 (centres undefined) | -57 | 9 | . | 1.4* | 3 | 0
CCCCCCCCN1C(=O)[C@H](CC(=O)NCC2CCCCC2)C[C@@]2(C(=O)OCC)CCC=C12 | 17 | 22* | 3 | 0 | . | 0
COc1ccc(-c2csc(Nc3cccc(C)n3)n2)cc1 | -2 | 1 | 1 | 0 | -12 | 1
O=C(NCC(c1ccc(F)cc1)N1CCOCC1)c1ccc([N+](=O)[O-])o1 (centres undefined) | -18* | . | 0 | 1 | 3 | 0
SMILES | rRNA inh HTS | SIRT5 inh | FN deposition inh | FGF22 binding | C2C12 statin | E-selectin induc
Cc1nc2c(-c3ccc(Cl)cc3)c(C)[nH]n2c(=O)c1Cc1ccccc1 | -52 | 17* | 11 | 0 | . | .
CN(C)c1nc(Oc2ccc(C(=O)OCC(=O)Nc3ccccc3)cc2)nc(N(C)C)n1 | . | . | . | . | 119* | .
COC(=O)c1ccc2nc(-c3ccccc3)c(Cc3ccccc3)n2c1 | -5 | -4 | 6 | 0 | . | 0
COc1cc(CNCc2ccccn2)ccc1OCc1c(Cl)cccc1Cl | -46* | -2 | . | 0 | -12 | .
CC1CCCN(CCOCCSc2ccccc2)C1 (centres undefined) | 3 | 21* | 12 | 0 | . | 0
C[C@H]1CN([C@@H](C)CO)C(=O)c2c(c3ccccc3n2C)-c2ccccc2CO[C@@H]1CN(C)Cc1ccc(-c2ccccc2)cc1 | 4 | 6 | 3 | . | . | -1
C[C@H](CO)N1C[C@H](C)[C@H](CN(C)C(=O)CCC(F)(F)F)OCCCC[C@H](C)Oc2ccc(NC(=O)Cc3ccccc3)cc2C1=O | -1 | -3 | . | 0 | . | 1
Cc1ccc(/C=N/NC(=O)C[n+]2ccccc2)o1 | 17 | 21* | 2 | 0 | . | 3
Cn1c(SCC(=O)N2CCN(C(=O)c3ccco3)CC2)nnc1-c1ccc(NS(C)(=O)=O)cc1 | 11 | -1 | 0 | 0 | 98* | 0
O=C(Nc1ccc(Cl)cc1)N[C@@H]1CC[C@@H](CCn2cc(Cc3ccccc3)nn2)O[C@H]1CO | -8 | -1 | . | 0 | 19 | -2
C[C@H]1CN([C@@H](C)CO)C(=O)Cc2cc(NS(=O)(=O)c3ccc(Cl)cc3)ccc2O[C@H]1CN(C)CC1CCCCC1 | . | . | . | 0 | -5 | .
O=C(COC(=O)/C=C/c1ccc(F)cc1)NCc1ccco1 | . | 0 | 3 | 43* | 16 | 0
CO[C@@H]1CN(C)C(=O)c2ccc(NS(=O)(=O)c3ccccc3)cc2OC[C@@H](C)N(C)C[C@@H]1C | 0 | -3 | 6 | 0 | -4 | 0
CC=Cc1ccc2n(c1=O)C[C@@H]1[C@@H](CO)[C@H](C(=O)NCC)N(CCC(F)(F)F)[C@H]21 (mixture of isomers) | -1 | 1 | . | 0 | -5 | 0
CCC1CCCCN1CCCNC(=O)Cn1cnc2sc(C)c(S(=O)(=O)N3CCC(C)CC3)c2c1=O (centres undefined) | 6 | 17* | -3 | 0 | -6 | .
Cc1cc(C)nc(-n2nc(C)c(Sc3ccc(F)cc3)c2N)n1 | -40* | -1 | . | 0 | -7 | .
C[C@H](CO)N1C[C@H](C)[C@@H](CN(C)CC2CC2)Oc2ccc(NC(=O)Cn3cnnn3)cc2CC1=O | 3 | 1 | . | 0 | 8 | 0
